Screens deposited in PubChem BioAssay by several laboratories.
Only some compounds are listed: those with a hit (about 1.3% of all), similar ones and a draw of the others.
ASAP1 inh = blocks human ASAP1-stimulated Arf1 GTP hydrolysis; Q9ULH1; GDP FP detection; inhibition, % at 16.5 µM; 0.19% of 360,000 active; in the data active = inhibition above about 25%;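 also: 0% = vehicle with enzyme and substrate and 100% = no enzyme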
ARFGAP1 inhibitor = inhibits rat ARF GTPase activating protein 1. inhibition, % at 16.5 µM. AID 651572. 0.26% of 360,000 active. Arfgap1-stimulated ARF1 GTP hydrolysis, GDP FP detection. Q62848;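 active = inhibition above a per-plate limit, mean inhibition of low control wells plus 3 SD, cut at about 25% in these data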;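 also: 0% = DMSO wells with enzyme and 100% = wells lacking Arfgap1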
Target sequence (Q62848 1-136 limits assumed): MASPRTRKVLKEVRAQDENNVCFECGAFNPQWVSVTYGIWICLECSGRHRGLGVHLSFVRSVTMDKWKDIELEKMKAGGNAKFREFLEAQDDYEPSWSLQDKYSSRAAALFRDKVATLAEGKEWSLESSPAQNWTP
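Replicates: Single well per compound | Assay system: Truncated rat Arfgap1 GAP domain | Control set: No-Arfgap1 wells (100%) versus DMSO full-reaction wells (0%) | Times: Enzyme reaction 120 min at 25 °C after 20 min preincubation | Reagent: Human ARF1(Δ1-17)-GTP substrate | Measured by: Tracer-displacement fluorescence polarization with EDTA stop, 620/688 nm | Measure: Percent inhibition of Arfgap1-stimulated GTP hydrolysis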
TDP2 absorb = TDP2 (human) inhibition, absorbance primary screen | recombinant TDP2, T5PNP hydrolysis, p-nitrophenol absorbance 415 nm | O95551 | 0.34% of 370,000 active | inhibition, % at 12.8 µM;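 active = inhibition above the mean of all tested compounds plus 3 SD, set per campaign, cut at about 25% in these data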;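 also: 0% = DMSO with enzyme and 100% = buffer with substrate but no TDP2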
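Read-out basis: percent inhibition. System: recombinant human TDP2. Buffer or medium: Mg2+-containing Tris-HCl buffer, pH 7.5. Repeats: single replicate. Timing: reaction 2 h, 37 °C. Benchmarks: high control without enzyme, low control DMSO plus TDP2. Probe or stimulus: 5 mM T5PNP. Doses: 12.8 µM only. Measured by: epi absorbance of p-nitrophenol freed from T5PNP by hydrolysis.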
Casp6 inh = caspase-6 (human) enzyme inhibition; 0.53% of 350,000 active; AID 686996; inhibition, % at 12.5 µM; purified caspase-6, Z-VEID-R110 cleavage fluorescence; P55212;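 active = mean inhibition across replicates at least about 35%, with every replicate also reaching that limit, limit read from the data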;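 also: 0% = median of neutral control wells and 100% = no fluorescence left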
Target sequence (P55212 24-179 limits assumed): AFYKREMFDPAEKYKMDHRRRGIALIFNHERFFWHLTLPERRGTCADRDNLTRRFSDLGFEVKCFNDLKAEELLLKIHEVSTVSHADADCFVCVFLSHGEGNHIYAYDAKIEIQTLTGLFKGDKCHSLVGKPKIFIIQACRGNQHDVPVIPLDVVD
Target sequence (P55212 194-293 limits assumed): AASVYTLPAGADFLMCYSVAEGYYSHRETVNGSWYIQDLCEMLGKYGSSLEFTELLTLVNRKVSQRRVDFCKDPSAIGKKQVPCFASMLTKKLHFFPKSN
LEDGF integ inh = blocks HIV-1 LEDGF/p75-dependent DNA integration; 0.64% of 370,000 active; inhibition, % at 3.7 µM; AID 743269; TR-FRET IN-LEDGF/p75 DNA integration, Eu/Cy5;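 active = inhibition above the screen-wide mean plus 3 SD, cut at about 13% in these data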;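 also: signal is the Cy5 over europium emission ratio at 671 and 618 nm; 0% = plate median of compound wells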
Starred values were filed as active, the others as inactive; · = no result given.

SMILES	ASAP1 inh	ARFGAP1 inhibitor	TDP2 absorb	Casp6 inh	LEDGF integ inh
C[C@H](CO)N1C[C@H](C)[C@@H](CN(C)C(=O)C2CCC2)Oc2ncc(C#CC3(O)CCCC3)cc2C1=O	·	·	·	-0.1	·
COc1ccccc1NC(=O)COC(=O)c1cc2c(s1)CCC2	-6.9	-17.8	-2.5	63.9*	5.4
CCc1noc(C)c1C(=O)Nc1nnc(C(CC)CC)s1	-6.0	-10.0	3.1	0.7	0.1
N=C1/C(=C/c2ccc(-c3cccc(C(=O)O)c3)o2)C(=O)N=C2SC=C(c3ccccc3)N12	-5.8	-18.2	4.1	-1.6	23.6*
CN=c1sc2c(n1C)C(=O)c1ccccc1C2=O	14.3	2.7	34.6*	63.0*	13.1
CCOC(=O)CSc1nnc(-c2cc(OC)c(OC)c(OC)c2)o1	-4.9	0.2	2.6	1.7	-0.9
O=C(Oc1cccc(-n2cnnn2)c1)c1ccccc1Cl	13.7	7.0	-12.9	46.4*	-3.8
Cc1ccsc1C(=O)OCC(=O)NC1CC1	5.0	-9.1	5.1	-6.3	-2.7
CCOC(=O)c1ccc(NC(=O)c2nc[nH]c2C(=O)NCCNC(=O)c2[nH]cnc2C(=O)Nc2ccc(C(=O)OCC)cc2)cc1	-1.2	4.9	-25.1	-2.2	-2.3
Cc1c(NS(=O)(=O)c2cc(C(=O)NCCN(C)C)ccc2Cl)c(=O)n(-c2ccccc2)n1C	4.7	-4.3	-13.8	42.3*	4.8
NN1C(=O)/C(=C2/Sc3ccccc3N2CCCS(=O)(=O)O)SC1=S	6.2	2.0	-14.7	55.4*	2.5
CCOC(=O)c1sc(N/N=C/c2cccc(C)c2)nc1C	-4.9	1.3	-1.6	·	-0.2
O=C(CN1C(=O)/C(=C\c2ccco2)SC1=S)Nc1ccc(O)cc1C(=O)O	8.7	-7.8	24.4	73.1*	62.5*
CN(C(=O)NC1CCCCC1)[C@H]1C[C@H]2c3[nH]c4ccccc4c3CCN2C(=O)[C@H]1CO	1.0	-9.4	5.4	29.3	4.4
Cc1nn(C2CCCCC2)c(N)c1-c1ccccc1	-4.9	-1.9	-3.6	·	2.7
CC(C)NC(=O)N(C)C[C@@H]1Oc2ccc(NS(C)(=O)=O)cc2CC(=O)N([C@@H](C)CO)C[C@H]1C	·	·	·	-2.5	·
O=C(CSc1ccc2nnc(-c3ccc(F)cc3)n2n1)N1CCOCC1	4.2	-4.4	-5.5	1.1	3.3
CCN(CC)C(=O)COc1cc(C)c(Cl)c(C)c1	6.1	-4.7	-13.0	·	-3.8
CCC1=NN(C(=O)c2ccc(Cl)cc2)C(O)(c2ccc(C)cc2)C1 (stereo unspecified)	8.1	4.3	-0.4	47.9*	3.0
Cc1oc(-c2ccc(Cl)cc2)cc1-c1nn2c(-c3ccoc3C)nnc2s1	9.9	-5.1	18.4	·	28.8*
COc1cc([C@H]2OC[C@H]3[C@@H]2CO[C@H]3c2ccc(O)c(OC)c2)ccc1O	5.5	2.8	11.5	0.9	-4.5
CC(C)c1ccc(NC(=O)CSc2nc(=O)n(CCCN3CCOCC3)c3c2CCC3)cc1	-2.6	5.6	-3.4	0.7	2.5
